Experimental data as given in ChEMBL document CHEMBL3526018, “Metabolites of PPI-2458, a selective, irreversible inhibitor of methionine aminopeptidase-2: structure determination and in vivo activity” (Drug Metab Dispos, 2013).
Calls of active or inactive are those of the source. The rule behind the calls is not given here.

What was measured:
[1] = AUC (0 to infinity) in non-Hodgkin lymphoma patient at 15 mg, po alternate days for 21 days; assay type: ADME, organism-based; parameters: dose 15 mg, route oral, time infinity; conditions: human, in vivo
Outline: (§1)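 Oral PPI-2458 given every other day to lymphoma patients. Plasma sampled pre-dose and at 15 min, 30 min, 1, 2, 3, 4, 6, 8, 24 and 48 h after the first dose. Parent and metabolites were measured by LC-MS/MS after protein precipitation, evaporation and reconstitution. CL/F was computed only for parent and summed analytes. For metabolites, t1/2 is an apparent first-phase value.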

Liver microsome [2] = assay: Metabolic stability in human liver microsomes assessed as retention time of ((3R,4S,5S,6R)-5-methoxy-4-((2R,3R)-2-methyl-3-(3-methylbut-2-en-1-yl)oxiran-2-yl)-1-oxaspiro[2.5]octan-6-yl ((R)-1-amino-3-hydroxy-3-methyl-1-oxobutan-2-yl)carbamate) at 5 mM by LC/MS analysis; assay type: ADME; conditions: 5000 µM
Outline: (§2)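 Liver microsomes (pooled male/female) in 100 mM KPO4 pH 7.4 with PPI-2458 (5 mM stock), pre-incubated 5 min at 37°C, then 10 mM NADPH added; 20 min at 37°C with shaking. Time-zero and no-NADPH controls. Quenched with CH3CN; supernatant dried and redissolved in water. Analysed by LC-MS, ESI+ full scan 300–800 amu, C18 column, 10→50% B gradient.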

[3] = Half life in non-Hodgkin lymphoma patient at 15 mg, po alternate days for 21 days; assay type: ADME, organism-based; conditions: human, in vivo; outline: as §1
CYP3A4 (Homo sapiens) [4] = assay: Activity of human recombinant CYP3A4 assessed as ((3R,4S,5S,6R)-4-((2R,3R)-3-((E)-4-hydroxy-3-methylbut-2-en-1-yl)-2-methyloxiran-2-yl)-5-methoxy-1-oxaspiro[2.5]octan-6-yl((R)-1-amino-3-methyl-1-oxobutan-2-yl)carbamate) formation; conditions: recombinant enzyme
Liver microsome [5] = assay: Metabolic stability in human liver microsomes assessed as retention time of ((3R,4S,5S,6R)-4-((2R,3R)-3-((E)-4-hydroxy-3-methylbut-2-en-1-yl)-2-methyloxiran-2-yl)-5-methoxy-1-oxaspiro[2.5]octan-6-yl((R)-1-amino-3-methyl-1-oxobutan-2-yl)carbamate) at 5 mM by LC/MS analysis; assay type: ADME; conditions: 5000 µM; outline: as §2
Liver = assay: Metabolic stability in mouse liver microsomes assessed as retention time of ((3R,4S,5S,6R)-4-((2R,3R)-3-((E)-4-hydroxy-3-methylbut-2-en-1-yl)-2-methyloxiran-2-yl)-5-methoxy-1-oxaspiro[2.5]octan-6-yl((R)-1-amino-3-methyl-1-oxobutan-2-yl)carbamate) at 5 mM by LC/MS analysis; assay type: ADME; conditions: 5000 µM; outline: as §2
Rattus norvegicus [6] = assay: Inhibition of MetAP2 level in Sprague-Dawley rat thymus assessed as free enzyme level at 3 mg/kg, po by ELISA; assay type: functional, organism-based; parameters: dose 3 mg/kg
Outline: (§3)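 Male Sprague-Dawley rats (200-225 g, n=3 per group) were dosed once IV at 0.3 mg/kg or PO at 0.3 or 3.0 mg/kg, in 11% HPCD in water. Blood, liver, lung, thymus and pooled non-mesenteric lymph nodes were taken at ~24 h and lysed or homogenized with NP-40. Free MetAP2 was measured by ELISA and expressed as % of vehicle.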

CYP3A4 (Homo sapiens) [7] = assay: Activity of human recombinant CYP3A4 assessed as ((3R,4S,5S,6R)-4-((2R,3R)-3-(((R)-3,3-dimethyloxiran-2-yl)methyl)-2-methyloxiran-2-yl)-5-methoxy-1-oxaspiro[2.5]octan-6-yl ((R)-1-amino-3-methyl-1-oxobutan-2-yl)carbamate) formation per pmol of enzyme
Liver microsome [8] = assay: Metabolic stability in rat liver microsomes assessed as retention time of ((3R,4S,5S,6R)-4-((2R,3R)-3-((E)-4-hydroxy-3-methylbut-2-en-1-yl)-2-methyloxiran-2-yl)-5-methoxy-1-oxaspiro[2.5]octan-6-yl((R)-1-amino-3-methyl-1-oxobutan-2-yl)carbamate) at 5 mM by LC/MS analysis; assay type: ADME; conditions: 5000 µM; outline: as §2
Rattus norvegicus [9] = assay: Inhibition of MetAP2 level in Sprague-Dawley rat lung assessed as free enzyme level at 3 mg/kg, po by ELISA; assay type: functional, organism-based; parameters: dose 3 mg/kg; outline: as §3
CYP3A5 (Homo sapiens) [10] = assay: Activity of human recombinant CYP3A5 assessed as ((3R,4S,5S,6R)-4-((2R,3R)-3-(((S)-3,3-dimethyloxiran-2-yl)methyl)-2-methyloxiran-2-yl)-5-methoxy-1-oxaspiro[2.5]octan-6-yl ((R)-1-amino-3-methyl-1-oxobutan-2-yl)carbamate) formation per pmol of enzyme
Rattus norvegicus [11] = assay: Inhibition of MetAP2 level in Sprague-Dawley rat lymph nodes assessed as free enzyme level at 0.3 mg/kg, iv by ELISA; assay type: functional, organism-based; parameters: dose 0.3 mg/kg; outline: as §3
[12] = Apparent oral clearance in non-Hodgkin lymphoma patient at 15 mg, po alternate days for 21 days; assay type: ADME, organism-based; conditions: human, in vivo; outline: as §1
Rattus norvegicus [13] = assay: Inhibition of MetAP2 level in Sprague-Dawley rat whole blood assessed as free enzyme level at 3 mg/kg, po by ELISA; assay type: functional, organism-based; parameters: dose 3 mg/kg; outline: as §3
[14] = Metabolic stability in monkey liver microsomes assessed as retention time of ((3R,4S,5S,6R)-4-((2R,3R)-3-((E)-4-hydroxy-3-methylbut-2-en-1-yl)-2-methyloxiran-2-yl)-5-methoxy-1-oxaspiro[2.5]octan-6-yl((R)-1-amino-3-methyl-1-oxobutan-2-yl)carbamate) at 5 mM by LC/MS analysis; assay type: ADME, Macaca mulatta; conditions: rhesus monkey, 5000 µM; outline: as §2
CYP3A5 (Homo sapiens) [15] = assay: Ratio of Vmax to Km for human recombinant CYP3A5 assessed as ((3R,4S,5S,6R)-4-((2R,3R)-3-((E)-4-hydroxy-3-methylbut-2-en-1-yl)-2-methyloxiran-2-yl)-5-methoxy-1-oxaspiro[2.5]octan-6-yl((R)-1-amino-3-methyl-1-oxobutan-2-yl)carbamate) formation; conditions: recombinant enzyme

AUC(0-inf) [1]: 44.1 ng·h/mL
Drug metabolism (Liver microsome [2]): metabolite_detected
half-life [3]: 1.6 h
Km (CYP3A4 (Homo sapiens) [4]): 15 µM
Drug metabolism (Liver microsome [5]): metabolite_detected
Drug metabolism (Liver): metabolite_detected
Vmax (CYP3A4 (Homo sapiens) [7]): 2.7 pmol/min
Drug metabolism (Liver microsome [8]): metabolite_detected
Vmax (CYP3A5 (Homo sapiens) [10]): 1.42 pmol/min
CL/F [12]: 5880 mL/min
Drug metabolism [14]: metabolite_detected
Vmax/Km (CYP3A5 (Homo sapiens) [15]): 0.031 µL/min
SMILES: CO[C@@H]1[C@H](OC(=O)N[C@@H](C(N)=O)C(C)C)CC[C@]2(CO2)[C@H]1[C@@]1(C)O[C@@H]1CC=C(C)C [PPI-2458]
inhibition (Rattus norvegicus [6]): Active
inhibition (Rattus norvegicus [9]): Active
inhibition (Rattus norvegicus [11]): Active
inhibition (Rattus norvegicus [13]): Active
